Results from article PMC2745912 (The Journal of neuroscience : the official journal of the …, 2009).

Key:
Abcg2 [1] = molecular target: T1, Abcg2 (Mus musculus, UniProt Q7TMS5); type: in vivo
T1 sequence (Q7TMS5 1-657): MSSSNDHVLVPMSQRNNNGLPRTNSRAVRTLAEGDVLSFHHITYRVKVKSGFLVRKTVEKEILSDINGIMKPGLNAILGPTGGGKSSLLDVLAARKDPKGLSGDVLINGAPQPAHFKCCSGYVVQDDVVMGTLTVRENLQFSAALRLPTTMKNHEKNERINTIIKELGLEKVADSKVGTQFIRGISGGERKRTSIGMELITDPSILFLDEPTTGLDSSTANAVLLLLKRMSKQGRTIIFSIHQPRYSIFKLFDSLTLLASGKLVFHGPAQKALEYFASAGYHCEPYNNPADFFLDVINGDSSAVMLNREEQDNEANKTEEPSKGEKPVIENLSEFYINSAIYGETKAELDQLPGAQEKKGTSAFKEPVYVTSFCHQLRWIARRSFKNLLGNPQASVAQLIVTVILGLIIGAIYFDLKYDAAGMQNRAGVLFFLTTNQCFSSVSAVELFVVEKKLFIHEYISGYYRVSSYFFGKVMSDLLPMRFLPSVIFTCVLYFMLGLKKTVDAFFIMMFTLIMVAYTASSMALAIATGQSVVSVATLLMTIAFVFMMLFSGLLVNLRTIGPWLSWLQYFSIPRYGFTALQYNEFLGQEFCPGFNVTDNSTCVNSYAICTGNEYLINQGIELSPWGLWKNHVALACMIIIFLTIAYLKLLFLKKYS
How it was run: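 Peptides were Cy5.5-labeled via NHS ester kit. Adult KO/wt pairs were matched for age, sex and weight and shaved under isoflurane. Pairs received equal labeled peptide (65 or 200 μg) by tail vein. Heads were imaged live (1.5 mm resolution) at 15 min and 2, 4, 6, 8 and/or 24 h. Brains were saline-perfused and scanned ex vivo (1 mm). Excitation: 670 nm pulsed laser diode, 80 MHz, 12 ps.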

Abcg2 [2] = molecular target: T1, Abcg2; type: in vivo; conditions: after intravenous injection; brain sections stained with 6E10
How it was run: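 Mice received i.v. Cy5.5-labeled Aβ1–40 and underwent optical imaging, then saline perfusion. Brains were OCT-embedded and frozen-sectioned at 10 μm. Sections were immunostained with anti-Aβ 6E10 plus secondary antibody; control sections got secondary antibody only. Vessels were marked with fluorescein-labeled tomato lectin.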

ABCG2 expression in HBEC = assay: ABCG2 expression in human brain endothelial cells; type: cell-based; conditions: 50 units of either cytokine; data not shown
hABCG2 = molecular target: T2, hABCG2 (Homo sapiens, UniProt Q9UNQ0); type: cell-based; conditions: empty vector-transfected HEK293; 5 μM Aβ1-40; Hoechst 33342; data not shown
T2 sequence (Q9UNQ0 1-655): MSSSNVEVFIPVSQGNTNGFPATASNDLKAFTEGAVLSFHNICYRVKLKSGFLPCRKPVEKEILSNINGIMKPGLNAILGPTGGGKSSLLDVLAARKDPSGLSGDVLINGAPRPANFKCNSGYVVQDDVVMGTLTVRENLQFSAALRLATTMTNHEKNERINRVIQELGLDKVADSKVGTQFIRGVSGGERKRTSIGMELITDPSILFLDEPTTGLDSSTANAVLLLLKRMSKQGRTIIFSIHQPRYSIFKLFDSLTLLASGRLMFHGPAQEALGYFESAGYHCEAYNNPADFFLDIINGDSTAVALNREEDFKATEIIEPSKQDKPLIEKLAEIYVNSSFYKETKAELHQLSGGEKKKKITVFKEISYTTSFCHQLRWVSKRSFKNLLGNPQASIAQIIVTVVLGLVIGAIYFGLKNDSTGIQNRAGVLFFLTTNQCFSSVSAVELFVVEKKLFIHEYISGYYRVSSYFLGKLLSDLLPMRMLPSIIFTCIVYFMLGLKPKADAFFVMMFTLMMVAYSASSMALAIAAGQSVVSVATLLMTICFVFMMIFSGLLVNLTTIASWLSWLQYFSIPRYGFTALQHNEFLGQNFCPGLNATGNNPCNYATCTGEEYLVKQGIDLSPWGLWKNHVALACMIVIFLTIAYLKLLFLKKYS

In the case of “Cy5.5-labeled Aβ1-40: Synthetic Aβ1-40 labeled with fluorescent dye Cy5.5 using Cy5.5 Mono NHS ester kit”, the “brain fluorescence concentration, Abcg2 KO vs wt animals” value (Abcg2 [1]; 65 μg/mouse i.v., two pairs of mice, data not shown) is reported as “comparatively higher” and the “Aβ immunofluorescence in brains of Abcg2 KO mice compared to wt mice” value (Abcg2 [2]) is reported as “strongly enhanced”.
For TNF-α, the “ABCG2 expression in HBEC after cytokine” value (ABCG2 expression in HBEC) was “no changes in ABCG2 expression”.
With IL-1β: pro-inflammatory cytokine the “ABCG2 expression in HBEC after cytokine” value (ABCG2 expression in HBEC) was “no changes in ABCG2 expression”.
“Aβ1-40: Synthetic Aβ1-40 peptide purchased from Biopeptides Co., Inc” was tested, and the “effect of Aβ1-40 peptides on drug uptake in empty vector-transfected cells” value (hABCG2) was “did not significantly affect” and the “more peptide transported into the brain in the absence of Abcg2” value (Abcg2 [1]; Abcg2 KO vs wt mice, i.v. injection of Cy5.5-labeled peptide) was 20~37%.
